Data: ChEMBL document CHEMBL3822380, “Simple avarone mimetics as selective agents against multidrug resistant cancer cells” (Eur J Med Chem, 2016)
In brackets after ≈: the same amount, converted by molar mass. Activity calls are given as the source filed them.

Assays:
NCI-H460 [1] = assay: Induction of apoptosis in human NCI-H460 cells assessed as live cells at 25 uM after 72 hrs by annexin-V/propidium iodide staining-based flow cytometric analysis (reference value: 98.3%); type: functional
NCI-H460 [2] = assay: Induction of apoptosis in human NCI-H460 cells assessed as early apoptotic cells at 25 uM after 72 hrs by annexin-V/propidium iodide staining-based flow cytometric analysis (reference value: 0.3%); type: functional
NCI-H460 [3] = assay: Induction of apoptosis in human NCI-H460 cells assessed as late apoptotic/necrotic cells at 25 uM after 72 hrs by annexin-V/propidium iodide staining-based flow cytometric analysis (reference value: 0.2%); type: functional
NCI-H460 [4] = assay: Induction of apoptosis in human NCI-H460 cells assessed as dead cells at 25 uM after 72 hrs by annexin-V/propidium iodide staining-based flow cytometric analysis (reference value: 1.2%); type: functional
NCI-H460 [5] = assay: Induction of apoptosis in multidrug resistant human NCI-H460 cells assessed as live cells at 25 uM after 72 hrs by annexin-V/propidium iodide staining-based flow cytometric analysis (reference value: 96.4%); type: functional
NCI-H460 [6] = assay: Induction of apoptosis in multidrug resistant human NCI-H460 cells assessed as early apoptotic cells at 25 uM after 72 hrs by annexin-V/propidium iodide staining-based flow cytometric analysis (reference value: 1.1%); type: functional
NCI-H460 [7] = assay: Induction of apoptosis in multidrug resistant human NCI-H460 cells assessed as late apoptotic/necrotic cells at 25 uM after 72 hrs by annexin-V/propidium iodide staining-based flow cytometric analysis (reference value: 1%); type: functional
NCI-H460 [8] = assay: Induction of apoptosis in multidrug resistant human NCI-H460 cells assessed as dead cells at 25 uM after 72 hrs by annexin-V/propidium iodide staining-based flow cytometric analysis (reference value: 1.5%); type: functional
[9] = Induction of apoptosis in human HaCaT cells assessed as live cells at 25 uM after 72 hrs by annexin-V/propidium iodide staining-based flow cytometric analysis (reference value: 96.8%); type: cell-based; conditions: read-out: Activity
HaCaT [10] = assay: Induction of apoptosis in human HaCaT cells assessed as early apoptotic cells at 25 uM after 72 hrs by annexin-V/propidium iodide staining-based flow cytometric analysis (reference value: 0.2%); type: cell-based
HaCaT [11] = assay: Induction of apoptosis in human HaCaT cells assessed as late apoptotic/necrotic cells at 25 uM after 72 hrs by annexin-V/propidium iodide staining-based flow cytometric analysis (reference value: 0.2%); type: cell-based
HaCaT [12] = assay: Induction of apoptosis in human HaCaT cells assessed as dead cells at 25 uM after 72 hrs by annexin-V/propidium iodide staining-based flow cytometric analysis (reference value: 2.8%); type: cell-based
NCI-H460 [13] = assay: Cytotoxicity against human NCI-H460 cells after 72 hrs by MTT assay; type: functional, cell-based; conditions: NCI-H460, 72 h
In short: (§1)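 Seeding in 96-well plates at 1000 (NCI-H460), 2000 (NCI-H460/R) or 4000 (HaCaT) cells/well, treated after 24 h for 72 h. MTT at 0.4 mg/mL final, 4 h at 37 °C. Formazan dissolved in DMSO, absorbance read at 540 nm. Inhibition % = (1 − A treated/A untreated)×100. IC30 and IC50 obtained by linear regression.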

NCI-H460 [14] = assay: Cytotoxicity against multidrug resistant human NCI-H460 cells after 72 hrs by MTT assay; type: functional, cell-based; conditions: NCI-H460, 72 h; in short: as §1
HaCaT [15] = assay: Cytotoxicity against human HaCaT cells after 72 hrs by MTT assay; type: cell-based; conditions: for IC50: Homo sapiens, HaCaT; for IC30: human, hacat; in short: as §1
NCI-H460 [16] = assay: Induction of superoxide anion generation in human NCI-H460 cells at 25 uM after 72 hrs by DHE staining-based flow cytometric analysis relative to control; type: functional, cell-based
In short: (§2)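 Seeded as for cell death (50,000 or 100,000 cells/well), treated 72 h at 25 µM, with CDDP 5 µM as control. Adherent cells trypsinized and loaded with 1 µM DHE for 30 min at 37 °C in the dark, then washed twice in PBS. Flow cytometry at ex 488/em 585 nm (FL2-H). Mean fluorescence intensity corrected for autofluorescence and compared with untreated control.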

NCI-H460 [17] = assay: Induction of superoxide anion generation in multidrug resistant human NCI-H460 cells at 25 uM after 72 hrs by DHE staining-based flow cytometric analysis relative to control; type: functional, cell-based; in short: as §2
HaCaT [18] = assay: Induction of superoxide anion generation in human HaCaT cells at 25 uM after 72 hrs by DHE staining-based flow cytometric analysis relative to control; type: cell-based; in short: as §2
[19] = Selectivity ratio of IC30/IC50 for human HaCaT cells to IC30/IC50 for human NCI-H460 cells; type: ADME, cell-based; conditions: HaCaT cells versus NCI-H460 cells
In short: (§3)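 Fold threshold of 1.5 used to call selectivity to cancer cells, resistance, or selectivity to MDR cells.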

[20] = Selectivity ratio of IC30/IC50 for human HaCaT cells to IC30/IC50 for multidrug resistant human NCI-H460 cells; type: ADME, cell-based; conditions: HaCaT cells versus multidrug resistant NCI-H460 cells; in short: as §3
NCI-H460 [21] = assay: Selectivity ratio of IC30/IC50 for human NCI-H460 cells to IC30/IC50 for multidrug resistant human NCI-H460 cells; type: functional; in short: as §3
Micrococcus luteus [22] = assay: Antibacterial activity against Micrococcus luteus ATCC 4698 by broth microdilution method; type: functional; conditions: NCTC 2665
In short: (§4)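 Broth microdilution per NCCLS. Compounds dissolved in DMSO as 10 mg/mL stock, diluted in Mueller Hinton broth (bacteria) or Sabouraud dextrose broth (fungi). Amikacin served as the positive control for bacteria and nystatin for fungi.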

Clostridium sporogenes = assay: Antibacterial activity against Clostridium sporogenes ATCC 19404 by broth microdilution method; type: functional; in short: as §4
Escherichia coli = assay: Antibacterial activity against Escherichia coli ATCC 25922 by broth microdilution method; type: functional; in short: as §4
Salmonella enteritidis = assay: Antibacterial activity against Salmonella enterica subsp. enterica serovar Enteritidis ATCC 13076 by broth microdilution method; type: functional; in short: as §4
Pseudomonas aeruginosa = assay: Antibacterial activity against Pseudomonas aeruginosa ATCC 9027 by broth microdilution method; type: functional; in short: as §4
Candida albicans = assay: Antifungal activity against Candida albicans ATCC 10231 by broth microdilution method; type: functional; in short: as §4
Saccharomyces cerevisiae = assay: Antifungal activity against Saccharomyces cerevisiae ATCC 9763 by broth microdilution method; type: functional; in short: as §4
Aspergillus brasiliensis = assay: Antifungal activity against Aspergillus brasiliensis ATCC 16404 by broth microdilution method; type: functional; in short: as §4
Staphylococcus aureus = assay: Antibacterial activity against Staphylococcus aureus ATCC 6538 by broth microdilution method; type: functional; in short: as §4
Bacillus spizizenii = assay: Antibacterial activity against Bacillus subtilis ATCC 6633 by broth microdilution method; type: functional; in short: as §4
Micrococcus luteus [23] = assay: Antibacterial activity against Micrococcus luteus ATCC 10240 by broth microdilution method; type: functional; in short: as §4

CCCCCCCCNC1=CC(=O)C=C(C[C@]2(C)[C@@H](C)CC[C@]3(C)C(C)=CCC[C@@H]23)C1=O
Activity (NCI-H460 [1]): 95.7% | Activity (NCI-H460 [2]): 0.1% | Activity (NCI-H460 [3]): 0.3% | Activity (NCI-H460 [4]): 3.9% | Activity (NCI-H460 [5]): 92.6% | Activity (NCI-H460 [6]): 0% | Activity (NCI-H460 [7]): 0.1% | Activity (NCI-H460 [8]): 7.3% | viability at 72 h, 25 µM [9]: 85.3% | Activity (HaCaT [10]): 0.3% | Activity (HaCaT [11]): 0.6% | Activity (HaCaT [12]): 13.8% | IC30 (NCI-H460 [13]): 21 µM | IC50 (NCI-H460 [13]): 38 µM | IC30 (NCI-H460 [14]): 13 µM | IC50 (NCI-H460 [14]): 35 µM | IC50 (HaCaT [15]): 17 µM | IC30 (HaCaT [15]): 13 µM | Activity (NCI-H460 [16]): inactive | Activity (NCI-H460 [17]): Active | Activity (HaCaT [18]): Toxic

CC1=CCC[C@H]2[C@](C)(CC3=CC(=O)C=C(NCCc4ccccc4)C3=O)[C@@H](C)CC[C@]12C
Activity (NCI-H460 [1]): 71.7% | Activity (NCI-H460 [2]): 0.1% | Activity (NCI-H460 [3]): 0.2% | Activity (NCI-H460 [4]): 28% | Activity (NCI-H460 [5]): 53% | Activity (NCI-H460 [6]): 1.2% | Activity (NCI-H460 [7]): 3.5% | Activity (NCI-H460 [8]): 42.3% | viability at 72 h, 25 µM [9]: 58.1% | Activity (HaCaT [10]): 0.2% | Activity (HaCaT [11]): 0.4% | Activity (HaCaT [12]): 41.3% | IC30 (NCI-H460 [13]): 14 µM | IC50 (NCI-H460 [13]): 21 µM | IC30 (NCI-H460 [14]): 6 µM | IC50 (NCI-H460 [14]): 11 µM | IC50 (HaCaT [15]): 23 µM | IC30 (HaCaT [15]): 18 µM | selectivity ratio [19]: ≤ 1.5 | selectivity ratio [20]: ≤ 1.5 | selectivity ratio (NCI-H460 [21]): <=1.5 | Activity (NCI-H460 [17]): Active | Activity (HaCaT [18]): Toxic

CC1=CCC[C@H]2[C@](C)(CC3=CC(=O)C(NCCc4ccccc4)=CC3=O)[C@@H](C)CC[C@]12C
Activity (NCI-H460 [1]): 92% | Activity (NCI-H460 [2]): 0.3% | Activity (NCI-H460 [3]): 0.5% | Activity (NCI-H460 [4]): 7.2% | Activity (NCI-H460 [5]): 94.9% | Activity (NCI-H460 [6]): 0.4% | Activity (NCI-H460 [7]): 0.6% | Activity (NCI-H460 [8]): 4.1% | viability at 72 h, 25 µM [9]: 89.5% | Activity (HaCaT [10]): 0.3% | Activity (HaCaT [11]): 1% | Activity (HaCaT [12]): 9.2% | IC30 (NCI-H460 [13]): 75 µM | IC50 (NCI-H460 [13]): > 100 µM | IC30 (NCI-H460 [14]): 10 µM | IC50 (NCI-H460 [14]): 91 µM | IC50 (HaCaT [15]): > 100 µM | IC30 (HaCaT [15]): 76 µM | selectivity ratio [19]: ≤ 1.5 | selectivity ratio [20]: ≤ 1.5 | selectivity ratio (NCI-H460 [21]): <=1.5 | Activity (NCI-H460 [17]): inactive

CC(C)(C)C1=CC(=O)C=C(NCc2ccccc2)C1=O
MIC (Micrococcus luteus [22]): 4650 µM (≈ 1250 µg/mL) | MIC (Clostridium sporogenes): 2320 µM (≈ 626 µg/mL) | MIC (Escherichia coli): 9 µM (≈ 2.42 µg/mL) | MIC (Salmonella enteritidis): 4650 µM (≈ 1250 µg/mL) | MIC (Pseudomonas aeruginosa): 2320 µM (≈ 626 µg/mL) | MIC (Candida albicans): 2320 µM (≈ 626 µg/mL) | MIC (Saccharomyces cerevisiae): 2320 µM (≈ 626 µg/mL) | MIC (Aspergillus brasiliensis): 2320 µM (≈ 626 µg/mL) | IC30 (NCI-H460 [13]): 5 µM | IC50 (NCI-H460 [13]): 14 µM | IC30 (NCI-H460 [14]): 3 µM | IC50 (NCI-H460 [14]): 10 µM | IC50 (HaCaT [15]): 21 µM | IC30 (HaCaT [15]): 12 µM | selectivity ratio [19]: ≤ 1.5 | selectivity ratio [20]: ≤ 1.5 | selectivity ratio (NCI-H460 [21]): <=1.5 | MIC (Staphylococcus aureus): 9 µM (≈ 2.42 µg/mL) | MIC (Bacillus spizizenii): 2320 µM (≈ 626 µg/mL) | MIC (Micrococcus luteus [23]): 9 µM (≈ 2.42 µg/mL)
